Assay outcomes from PubChem BioAssay.
Sampled rows, rich in hits. Any-hit rate of the full collection: about 2.6%.
Rce1 inh: blocks yeast Ras-converting enzyme. yeast membranes, quenched prenylated peptide cleavage fluorescence. calls only. hit rate 0.27% among 290,000;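 active = fall in fluorescence gain of 50% or more versus controls, with final raw signal at or below 3038400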;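 also: plate controls were neutral control wells for no effect and wells lacking membranes for full effect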
TAAR1 antagonist: human TAAR1 antagonism; Q96RJ0; CHO RD-HGA16 TAAR1, Fluo-8 calcium fluorescence, antagonist; inhibition, % at 3 µM; hit rate 1.5% among 360,000; AID 624466;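 active = inhibition above a per-plate cutoff, the mean inhibition of test compounds on that plate plus 3 SD, cut at about 49% in these data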;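 also: 0% = DMSO plus EC80 beta-PEA response and 100% = DMSO alone without agonist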
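Material: CHO RD-HGA16 cells bearing hTAAR1; compound dosing: one-point dosing, 3 µM nominal final; schedule: dye loading 75 min at 37 °C, then 30 min room temperature; measured by: calcium fluorescence with Fluo-8; control set: vehicle and agonist controls; replication: n of 1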
VLA-4 inh: inhibition in a human VLA-4 binding assay; P13612; VLA-4 expressing cells, ligand binding flow cytometry; inhibition, % (about 7 µM as worked out from the volumes in the protocol); hit rate 0.2% among 330,000; AID 2557; in the data active = inhibition above about 50%
Target sequence (P13612 whole entry, looked up): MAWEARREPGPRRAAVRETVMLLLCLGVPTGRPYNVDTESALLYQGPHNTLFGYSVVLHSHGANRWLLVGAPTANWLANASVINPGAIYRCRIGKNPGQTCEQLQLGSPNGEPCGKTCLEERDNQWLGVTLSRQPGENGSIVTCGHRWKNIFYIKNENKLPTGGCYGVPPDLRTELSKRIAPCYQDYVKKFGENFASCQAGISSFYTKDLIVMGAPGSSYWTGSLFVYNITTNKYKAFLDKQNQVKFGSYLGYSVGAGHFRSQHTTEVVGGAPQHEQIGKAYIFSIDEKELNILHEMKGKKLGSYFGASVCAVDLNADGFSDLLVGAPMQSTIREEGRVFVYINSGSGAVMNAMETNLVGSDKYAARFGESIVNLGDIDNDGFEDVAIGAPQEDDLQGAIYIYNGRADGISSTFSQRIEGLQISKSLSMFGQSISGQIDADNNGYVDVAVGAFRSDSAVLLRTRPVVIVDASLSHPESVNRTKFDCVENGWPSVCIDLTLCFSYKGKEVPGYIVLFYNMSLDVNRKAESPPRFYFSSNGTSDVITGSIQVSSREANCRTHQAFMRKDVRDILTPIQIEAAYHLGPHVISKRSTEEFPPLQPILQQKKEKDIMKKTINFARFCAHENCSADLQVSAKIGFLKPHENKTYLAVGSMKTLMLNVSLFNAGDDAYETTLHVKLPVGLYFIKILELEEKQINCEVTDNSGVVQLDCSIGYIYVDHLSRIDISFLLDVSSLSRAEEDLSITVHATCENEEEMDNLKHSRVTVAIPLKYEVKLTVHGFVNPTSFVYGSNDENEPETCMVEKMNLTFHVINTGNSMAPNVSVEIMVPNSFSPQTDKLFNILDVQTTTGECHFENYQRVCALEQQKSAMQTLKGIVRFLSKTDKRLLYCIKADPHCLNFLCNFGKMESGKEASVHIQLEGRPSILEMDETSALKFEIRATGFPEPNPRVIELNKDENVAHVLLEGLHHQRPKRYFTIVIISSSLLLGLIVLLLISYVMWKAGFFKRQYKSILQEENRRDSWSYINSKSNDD
TAAR1 agonist: agonists of human TAAR1. Q96RJ0. CHO RD-HGA16 TAAR1, Fluo-8 calcium fluorescence; vehicle wells 0%, saturating PEA agonist 100%. activation, % at 3 µM. hit rate 0.99% among 360,000. AID 624467;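 active = activation above the mean activation of all test compounds in the run plus 3 SD, cut at about 38% in these data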
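Assay system: CHO-derived RD-HGA16 cells with stable Gα16 and human TAAR1; timing: 17-24 h seeding, 75 min 37 °C dye, 30 min RT; read-out: % activation from peak over basal fluorescence ratio, DMSO-to-PEA scaled; measured by: kinetic Fluo-8 calcium fluorescence; benchmarks: low control DMSO, high control PEA (EC100); doses: 3 µM single concentration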
Platelet DG rel: modulates dense granule release in human platelets | human platelet-rich plasma, SFLLRN dense granule ATP release, luminescence | inhibition, %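 (compounds screened at 7.5 µM in platelet-rich plasma)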 | hit rate 0.22% among 300,000 | AID 1663;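 active = mean replicate score, as percent of positive control, at or above 50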
TAAR1 ag confirm: human TAAR1 agonism, confirmed. AID 651783. activation, % at 3 µM. CHO RD-HGA16 TAAR1, Fluo-8 calcium fluorescence; scaled: DMSO 0%, maximal phenethylamine 100%. hit rate 82% among 2,400. shares compounds with TAAR1 agonist;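 active = activation above a cutoff set at the run's mean compound activation plus 3 SD, cut at about 39% in these data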
Ga16 ag counter: counter-screen for TAAR1 agonists: nonselective agonists in parental cells; shares compounds with TAAR1 agonist; CHO-Ga16 parental, Fluo-8 calcium fluorescence; normalized to maximal ATP response, DMSO zero; activation, % at 3 µM; hit rate 50% among 2,400; AID 651787;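 active = activation above the run cutoff, the mean activation over all tested wells plus 3 SD, cut at about 12% in these data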;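 also: 0% = DMSO wells and 100% = maximal ATP response on the peak over basal ratio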
TAAR1 desens: human TAAR1 agonist that also desensitizes the receptor; shares compounds with TAAR1 agonist; CHO RD-HGA16 hTAAR1, Fluo-8 calcium, beta-PEA response inhibition; inhibition, % at 3 µM; hit rate 46% among 2,400;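 active = inhibition above the run cutoff, the mean inhibition of all test compounds plus 3 SD, cut at about 49% in these data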;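 also: beta-PEA stimulus applied at its EC80; loss of beta-PEA calcium signal after compound pretreatment read as receptor desensitization; 0% = DMSO with beta-PEA at EC80 and 100% = DMSO alone without agonist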
Ga16 nonsel ant: nonselective Ga16 antagonist in TAAR1 agonist counter-screen; hit rate 39% among 2,400; inhibition, % at 3 µM; shares compounds with TAAR1 agonist; CHO-Ga16 ATP-induced calcium, Fluo-8 fluorescence;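 active = inhibition above the plate's mean compound inhibition plus 3 SD, computed per plate, cut at about 22% in these data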;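 also: 0% = EC80 ATP with DMSO and 100% = DMSO wells without ATP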
Starred values were filed as active, the others as inactive; i = inactive; . = no result given; ! = not active in a repeat.

SMILES | Rce1 inh | TAAR1 antagonist | VLA-4 inh | TAAR1 agonist | Platelet DG rel | TAAR1 ag confirm | Ga16 ag counter | TAAR1 desens | Ga16 nonsel ant
O=C(NCC(c1ccco1)N1CCc2ccccc2C1)c1ccc(Br)cc1 (stereo not drawn) | i | 20 | 13 | 45* | 1 | 24 | 2 | 11 | 13
Cc1cc(C)c2c(=O)n(CC(=O)NC3CCCC3)sc2n1 | i | 48 | 4 | 57* | 3 | 62* | 34* | 59* | 39*
Fc1ccc2nc(N3CCOCC3)sc2c1 | i | -16 | -6 | 2 | 7 | . | . | . | .
CC(=O)Nc1cccc(C(=O)N/N=C/c2c[nH]c3ccccc23)c1 | i | 3 | 6 | 3 | 5 | . | . | . | .
O=C(CCN1C(=O)c2ccccc2C1=O)C1=NN[C@@H]2C(=O)N(c3ccc4c(c3)OCO4)C(=O)[C@H]12 | i | -17 | 10 | 3 | 1 | . | . | . | .
CCCOc1cc(C)c(S(=O)(=O)N2CCN(C)CC2)cc1C | i | -26 | 6 | 46* | -3 | 42* | 0 | -5 | -3
COc1ccc(S(=O)(=O)n2nc(OC(=O)c3ccccc3Br)cc2N)cc1 | i | 47 | 9 | 97* | 2 | 84* | 44* | 39 | 9
CC(Oc1ccc(Br)cc1)C(=O)Nc1ccc(S(=O)(=O)NC2=NCCCCC2)cc1 (stereo not drawn) | . | 72* | . | 95* | . | 119* | 78* | 81* | 47*
N#CC(C#N)=C1C=C2C=C(N3CCOCC3)CCC2CC1 (stereo not drawn) | i | 109* | . | 682* | -3 | 726* | 880* | 106* | 103*
C#CCOc1ccc(/C=C2/C(=O)NN(c3ccc(F)cc3)C2=O)cc1OC | i | 14 | 16 | 99* | 8 | 92* | 55* | 44 | 18
O=C1C(Cl)=C(NCCc2ccccc2)C(=O)N1CCc1ccccc1 | i | 66* | 7 | 43* | -3 | 73* | 9 | 83* | 32*
COc1cc(COc2ccc(-c3nnco3)cc2)ccc1OC(F)F | i | 20 | 0 | 48* | 10 | 2 | 2 | -1 | 6
CC(C)C1C(=O)N(Cc2cn(CC3CCCCC3)nn2)CCS(=O)(=O)N1Cc1ccc(-c2ccncc2)cc1 (stereo not drawn) | . | -3 | . | 2 | . | . | . | . | .
O=C1C=C(c2ccccc2)C(=O)N1Nc1ccccc1 | i | 16 | 17 | 51* | 61* | 70* | 48* | 43 | 35*
CCOC(=O)c1c(S(=O)(=O)NCCc2ccc(OC)c(OC)c2)c(C)n(C)c1C | i | -26 | 6 | 3 | -7 | . | . | . | .
CC(C)(C)c1ccc(C(=O)N2CCN(CCNC(=O)C(=O)NCc3ccc(Cl)cc3)CC2)cc1 | i | . | -3 | . | -2 | . | . | . | .
Cc1ccc(S(=O)(=O)N2CCN(C(=O)COC(=O)C3(C)CC3(Cl)Cl)CC2)c(C)c1 (stereo not drawn) | . | 11 | 0 | 5 | . | . | . | . | .
CCn1cc(C(=O)NCC(OC)OC)c(=O)c2cc(S(=O)(=O)N3CCC(C)CC3)ccc21 | i | -1 | 8 | 0 | 6 | . | . | . | .
CC(=O)Nc1ccc(S(=O)(=O)NC2(C(F)(F)F)NC(=O)N(c3ccc(C)cc3)C2=O)cc1 (stereo not drawn) | . | 2 | -4 | 1 | -7 | . | . | . | .
CN(CCOc1ccc(Cl)cc1)C(=O)c1cccc(S(=O)(=O)N2CCN(c3ccccc3)CC2)c1 | . | 20 | . | 4 | . | . | . | . | .
O=C(CC1SC(=Nc2ccccc2)N(CCO)C1=O)Nc1ccccc1 (stereo not drawn) | i | 6 | 5 | 3 | -1 | . | . | . | .
O=C1N[C@@H](c2ccccc2)COC(=O)[C@@H](Cc2ccc(F)cc2)CC/C=C/C[C@@H]1CC(=O)N(CCO)Cc1ccccc1 | . | 37 | 12 | 15 | . | . | . | . | .
Cc1c(Cl)cccc1NC(=O)Nc1ccc(C(N)=O)cc1 | i | -8 | 0 | 52* | -1 | 60* | 1 | 24 | 9
C[C@@H]1CN([C@@H](C)CO)C(=O)CCCn2nncc2CO[C@H]1CN(C)S(=O)(=O)c1cccs1 | . | 3 | . | 2 | . | . | . | . | .
CCOC(=O)[C@]12CCCC=C1N(CCC1=CCCCC1)C(=O)[C@H](CC(=O)NCc1ccccc1)C2 | . | 8 | . | 4 | . | . | . | . | .
SMILES | Rce1 inh | TAAR1 antagonist | VLA-4 inh | TAAR1 agonist | Platelet DG rel | TAAR1 ag confirm | Ga16 ag counter | TAAR1 desens | Ga16 nonsel ant
CCOCCn1ccc2c(OCC(=O)NCc3ccccc3)cccc2c1=O | i | 3 | -2 | 0 | -1 | . | . | . | .
CCc1ccccc1NC(=O)CN(C)Cc1c(O)ccc2ccccc12 | . | -10 | -1 | 9 | -4 | . | . | . | .
O=C(NN=Cc1ccc2c(c1)OCO2)NN=Cc1ccc2c(c1)OCO2 | . | 21 | . | 16 | . | . | . | . | .
CN1OC[C@@H]2CN(C(=S)NCCc3ccccc3)[C@H](c3ccc(-n4ccnc4)cc3)C[C@@H]21 | . | -8 | . | 47* | . | 49* | 7 | 6 | 10
Nc1c(Cl)c(Cl)nc(C(=O)N/N=C/c2cccnc2)c1Cl | i | -6 | -11 | 2 | -1 | . | . | . | .
COc1ccc(C(=O)NNC(=S)NC(=O)c2cccc([N+](=O)[O-])c2)cc1 | i | 17 | 1 | 66* | 13 | 88* | 64* | 36 | 26*
Cc1cccc(N/C(N)=N/c2nc(C)cc(C)n2)c1 | i | 56* | 2 | 58* | 0 | 80* | 43* | 81* | 53*
Cc1c(CNCC(C)c2ccccc2)c(C(=O)O)c(C)n1Cc1ccccc1 (stereo not drawn) | i | 6 | 10 | 90* | 21 | 78* | 2 | 18 | -2
COc1ccccc1/C=C1\SC(=S)N(CCC(=O)Nc2cccc(O)c2)C1=O | i | 81* | 1 | 63* | 2 | 71* | 33* | 67* | 40*
O=S(=O)(NC1CCCCCCC1)c1ccc(F)cc1 | i | -19 | -3 | 11 | -1 | . | . | . | .
COc1cccc2sc3cc(C#CC4(O)CCCCC4)ccc3c(=O)c12 | . | 39 | 4 | 21 | . | . | . | . | .
COc1ccc(NC(=O)/C=C/c2cc(Br)ccc2OC)cc1 | i | 12 | -2 | 1 | 3 | . | . | . | .
Cc1cc(C)n(-c2nc(Nc3ccccc3)nc(-n3nc(C)cc3C)n2)n1 | i | 8 | 5 | 6 | 11 | . | . | . | .
BrC(=C\c1ccccc1)/C=N/Nc1ccc2nncn2n1 | i | 8 | -5 | 67* | 9 | 44* | 37* | 23 | 13
O=c1cnnc(Nc2ccc(F)cc2)[nH]1 | i | 25 | -2 | 46* | 13 | 57* | 2 | 3 | 4
O=[N+]([O-])c1ccc2[nH]cc(S(=O)(=O)N3CCN(c4cccc(Cl)c4)CC3)c2c1 | i | 9 | 4 | 5 | 7 | . | . | . | .
CCN=C1NC(c2ccc(Cl)cc2)C(C(=O)OC)=C(C)N1Cc1cccc(C(F)(F)F)c1 (stereo not drawn) | . | 74* | . | 56* | . | 65* | 35* | 82* | 59*
